Published values pooled from the literature.
Protocols differ between the studies behind these lines.
Cell line: HepG2
Observed: cell growth or viability

Compound	technique	concentration	time	endpoint	value
c1ccc2c(-c3nc4ccccc4[nH]3)c3ccccc3cc2c1	MTT		48 h	IC50	9.79 µM
COc1ccc(NC(=O)c2c(Nc3ccccc3)sc(C#N)c2NC(=O)CNc2ccc(Br)cc2)cc1	SRB	10 µM	48 h	viability	46.2%
CCOC(=O)c1ccc(-n2c(C)cc(/C=C/c3ccc(OC)cc3)c(C#N)c2=O)cc1	MTT	50 µM	24 h	viability	58.1%
Clc1ccc(-c2nc3ccccc3[nH]2)cc1	MTT		48 h	IC50	51.5 µM
CC(=O)Nc1cccc(-n2c(=O)n(C3CC3)c(=O)c3c(Nc4ccc(I)cc4F)n(C)c(=O)c(C)c32)c1	resazurin	0.1 µM	72 h	viability	40.7%
COc1ccc(NC(=O)c2c(Nc3ccccc3)sc(C(=O)NN=Cc3ccc(Cl)cc3)c2NC(C)=O)cc1	SRB	10 µM	48 h	viability	71.2%
CCOC(=O)c1ccc(-n2c(N)c(C#N)c(CC#N)c(C#N)c2=O)cc1	MTT	3.125 µM	24 h	viability	90.2%
COc1ccc(NC(=O)c2c(Nc3ccccc3)sc(C(=O)NN=Cc3ccccc3)c2NC(C)=O)cc1	SRB	1 nM	48 h	viability	99.3%
Cc1ccc2nc(-c3ccc(Cl)cc3)n(Cc3ccccc3)c2c1	MTT			IC50	3.22 µM
